The results in this text go back to ChEMBL document CHEMBL4715748, “Synthesis and biological investigation of new equatorial (β) stereoisomers of 3-aminotropane arylamides with atypical antipsychotic profile” (Bioorg Med Chem, 2016).

The target in series [1] is Dopamine D2 receptor and Serotonin 2a receptor (D2 and 5HT2a) (Rattus norvegicus) (UniProt P61169+P14842). The experiment in a line: Ratio of pKi for displacement of [3H]-ketanserin from rat cerebral cortex 5HT2A receptor measured after 20 mins by liquid scintillation counter method to pKi for displacement of [3H] Spiperone from rat striatum dopamine D2 receptor measured after 30 mins by liquid scintillation counter method. The procedure, abridged:
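Ratio of pKi values, 5-HT2A over D2, computed from competition radioligand binding in rat brain tissue.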
For orientation: In a radioligand displacement assay an active substance lowers the binding of a labelled ligand.

Series [2] can be described thus: Effect on body temperature in Swiss Albino mouse assessed as rectal body temperature at 10 mg/kg, ip measured after 30 mins by thermometer (reference value: 0.16 to 0.33 degreeC). The class given is organism-based. As to conditions: in vivo, 0.5 h.
Series [3] in a line: Effect on body temperature in Swiss Albino mouse assessed as rectal body temperature at 20 mg/kg, ip measured after 90 mins by thermometer (reference value: 0.18 to 0.63 degreeC). As to conditions: in vivo, 1.5 h. The class given is ADME, organism-based.
A short description of series [4]: Effect on body temperature in Swiss Albino mouse assessed as rectal body temperature at 10 mg/kg, ip measured after 120 mins by thermometer (reference value: 0.15 to 1.11 degreeC). To be noted: in vivo, 2 h. Type of series: organism-based.
Series [5] deals with Mus musculus. Nature of the series: Effect on 8-OH-DPAT-induced hypothermia in Swiss albino mouse assessed as change in rectal body temperature at 10 mg/kg, ip pretreated with compound for 45 mins followed by 8-OH-DPAT challenge and measured after 15 min by thermometer (reference value: -1.82 to -1.66 degreeC). Type of series: functional, organism-based. As to conditions: time 60.0 min.

The subject of series [6] is Mus musculus. The experiment in a line: Effect on 8-OH-DPAT-induced hypothermia in Swiss albino mouse assessed as change in rectal body temperature at 20 mg/kg, ip pretreated with compound for 45 mins followed by 8-OH-DPAT challenge and measured after 15 min by thermometer (reference value: -1.82 to -1.66 degreeC). To be noted: time 60.0 min. Type of series: functional, organism-based.

Series [7] can be described thus: Metabolic stability in pooled human liver microsomes assessed as parent compound remaining at 2.5 uM incubated for 45 mins in presence of NADPH by LC-MS analysis. The class given is ADME, Microsome. As to conditions: read-out: Stabilty. The procedure, abridged: (§1)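 Compound at 2.5 μM (added from 100 μM stock in 50/50 acetonitrile/water) with 1 mg/mL pooled human liver microsomes and 250 μM NADPH in 0.1 M potassium phosphate pH 7.4 at 37 °C after 5-min preincubation. Sampled at 5, 10, 15, 30, 45 min into ice-cold acetonitrile with atropine internal standard; parent quantified by LC-MS (ESI+, [M+H]+); no-NADPH controls; half-time derived.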

A short description of series [8]: Metabolic stability in pooled human liver microsomes at 2.5 uM measured over 45 mins in presence of NADPH by LC-MS analysis. As to conditions: 0.75 h. The class given is ADME, Microsome. The procedure, abridged:
as §1
Background: Microsomes from liver hold many membrane-bound enzymes, among them those of drug oxidation.

For series [9], the system named is Mus musculus. Nature of the series: Antipsychotic activity Swiss Albino mouse assessed as inhibition of DOI-induced head twitching by measuring number of episodes at 0.625 mg/kg, ip administered 30 mins prior to DOI stimulation (reference value: 19.63 to 19.88). To be noted: 0.5 h. The class given is functional. The procedure, abridged: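 Male Albino Swiss mice (24–28 g) were habituated to sawdust-lined cages 20 min before the first treatment. Compounds were suspended in 1% aqueous Tween 80 and given i.p. 30 min before (±)-DOI, 2.5 mg/kg i.p. in aqueous solution. Head twitches were counted blind over 20 min, n=8 per group, mean ± SEM, one-way ANOVA with Dunnett's test.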

Series [10] has as its system Mus musculus. Nature of the series: Antipsychotic activity in Swiss Albino mouse assessed as inhibition of apomorphine-induced climbing behaviour at 10 mg/kg, ip administered 30 mins prior to APO challenge and measured after 60 mins. Type of series: functional, organism-based. To be noted: time 90.0 min. The procedure, abridged:
(§2)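 Male Albino Swiss mice received compound i.p. (10 mg/kg in 1% Tween 80) 30 min before the test and apomorphine 2.5 mg/kg s.c. 10 min before the test. Each mouse was placed in a cage with a metal grid and scored positive when all four paws were on the grid. Blinded observation every 10 min to 60 min, then at 120 min. n=8, Fisher's exact test with Yates' correction.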

Series [11] concerns Mus musculus. The experiment in a line: Antipsychotic activity in Swiss Albino mouse assessed as inhibition of apomorphine-induced climbing behaviour at 10 mg/kg, ip administered 30 mins prior to APO challenge and measured after 30 mins. As to conditions: time 60.0 min. The class given is functional, organism-based. The procedure, abridged: as §2
For series [12], the system named is Mus musculus. The experiment in a line: Antipsychotic activity in Swiss Albino mouse assessed as inhibition of apomorphine-induced climbing behaviour at 10 mg/kg, ip administered 30 mins prior to APO challenge and measured after 40 mins. The class given is functional, organism-based. As to conditions: time 70.0 min. The procedure, abridged: as §2

Active and inactive are the calls of the source. The calls are words filed in the database; no cut-off is given here.

Sequence of Dopamine D2 receptor and Serotonin 2a receptor (D2 and 5HT2a) (Rattus norvegicus) (P14842 whole entry, looked up): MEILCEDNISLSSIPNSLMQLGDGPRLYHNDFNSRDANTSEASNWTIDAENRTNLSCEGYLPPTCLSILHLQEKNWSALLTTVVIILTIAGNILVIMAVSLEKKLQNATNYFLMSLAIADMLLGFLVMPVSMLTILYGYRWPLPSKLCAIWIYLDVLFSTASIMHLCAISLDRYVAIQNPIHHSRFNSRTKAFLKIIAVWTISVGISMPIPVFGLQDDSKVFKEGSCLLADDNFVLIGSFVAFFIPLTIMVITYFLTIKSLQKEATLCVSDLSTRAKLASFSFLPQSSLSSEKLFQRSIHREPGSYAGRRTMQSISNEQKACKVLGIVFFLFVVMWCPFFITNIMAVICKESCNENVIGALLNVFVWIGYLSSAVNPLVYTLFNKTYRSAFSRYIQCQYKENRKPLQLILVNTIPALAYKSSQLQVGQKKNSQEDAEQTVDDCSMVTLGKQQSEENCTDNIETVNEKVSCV
Sequence of Dopamine D2 receptor and Serotonin 2a receptor (D2 and 5HT2a) (Rattus norvegicus) (P61169 whole entry, looked up): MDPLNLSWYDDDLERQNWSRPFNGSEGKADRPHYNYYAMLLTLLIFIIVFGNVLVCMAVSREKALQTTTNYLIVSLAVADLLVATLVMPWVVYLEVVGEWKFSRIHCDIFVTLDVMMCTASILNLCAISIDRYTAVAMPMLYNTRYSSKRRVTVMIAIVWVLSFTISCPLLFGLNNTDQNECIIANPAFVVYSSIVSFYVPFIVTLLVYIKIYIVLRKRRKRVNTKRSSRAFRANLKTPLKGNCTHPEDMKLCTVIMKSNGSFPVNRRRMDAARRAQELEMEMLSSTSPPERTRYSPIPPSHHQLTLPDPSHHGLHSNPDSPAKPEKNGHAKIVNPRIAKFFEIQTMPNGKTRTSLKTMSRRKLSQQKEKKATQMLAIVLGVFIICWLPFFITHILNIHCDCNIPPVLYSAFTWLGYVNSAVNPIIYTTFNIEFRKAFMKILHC

As to `O=C(NC1CC2CCC(C1)N2Cc1cccc(Cl)c1)c1ccc2ccccc2c1` (centres undefined), the Ratio pKi in series [1] came to 0.81. The deltaT in series [2] was 0.17 °C; in series [3], 0.41 °C; in [4] it was 1.16 °C; in series [5], -1.03 °C; in series [6], -2.12 °C. For the same compound, the remaining at 0.75 h, 2.5 µM in [7] is more than 50%. Further, in [8], the Stabilty entry is given as “Stable”.

With `O=C(NC1CC2CCC(C1)N2Cc1ccc(F)cc1)c1ccc2ccccc2c1` (centres undefined), the Ratio pKi in [1] was 0.97. In addition, the deltaT was -0.17 °C in series [2]; 0.23 °C in series [3]; 0.59 °C in [4]; -1.55 °C in series [5]; -1.62 °C in series [6]. Moreover, the Activity in series [9] came out at 17.63. Also, the inhibition result in series [10] was “Active”. The remaining at 0.75 h, 2.5 µM in series [7] was more than 50%. In addition, the Stabilty entry in series [8] was “Stable”.

For `Cc1cccc(CN2C3CCC2CC(NC(=O)c2ccc4ccccc4c2)C3)c1` (centres undefined), the Ratio pKi in series [1] is 0.78. In addition, the deltaT in series [2] is -0.02 °C; in series [3], 0.2 °C; in series [4], 0.27 °C; in [5] it was -0.7 °C; in series [6], -1.9 °C. Moreover, the inhibition entry in series [11] was “Active”.

On to `O=C(NC1CC2CCC(C1)N2Cc1cccc(Br)c1)c1ccc2ccccc2c1` (centres undefined), for which the Ratio pKi in series [1] was found to be 0.88. Also, the deltaT in series [2] was -0.2 °C; in [3] it was 0.36 °C; in series [4], 1.14 °C; in series [5], -1.32 °C; in [6], -1.42 °C. Besides, in series [11], the inhibition result is “Active”. In [7], the remaining at 0.75 h, 2.5 µM is more than 50%. For the same compound, in series [8], the Stabilty entry is reported as “Stable”.

As to `O=C(NC1CC2CCC(C1)N2Cc1cccc(F)c1)c1ccc2ccccc2c1` (centres undefined), in series [1], the Ratio pKi was 1.05. The deltaT in series [2] is -0.17 °C; in [3], 0.2 °C; in series [4], 0.74 °C; in series [5], -1.6 °C; in series [6] it was -1.67 °C. The Activity in series [9] worked out at 17.38. In addition, the inhibition entry in series [12] is “Active”. Moreover, the remaining at 0.75 h, 2.5 µM in series [7] is more than 50%. Moreover, the Stabilty entry in [8] is “Stable”.
